# Compounds with a hit are over-represented: about 1.6% of the library has one in this group of screens.
# ABCB1 block: ABCB1 efflux pump inhibitors, primary screen, cell-based, multiplex, flow cytometry, ABCG2 counter-screen; ATP-dependent translocase ABCB1 (Homo sapiens), P08183; CCRF-Adr cells, JC-1 efflux; inhibition, % at 6.6 µM; hit rate 0.067% among 190,000; in the data active = inhibition above about 40%;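 note: 0% = vehicle and 100% = reference inhibitor; higher value means more JC-1 retained so stronger ABCB1 efflux block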
# HSV replic up: enhancers of HSV replication in host cells, fold increase, host cell viability. HSV replication augmentation in cells. hit rate 0.005% among 220,000. maximum fold increase; in the data active = maximum fold increase above about 1.5; tested in PC3 cells
# PHOSPHO1 block: PubChem AID 1565; Phosphoethanolamine/phosphocholine phosphatase (Homo sapiens), Q8TCT1; recombinant PHOSPHO1, absorbance phosphatase assay; inhibition, % at 13.3 µM; hit rate 1.1% among 290,000; in the data active = inhibition above about 60%
# ABCG2 block: ABCG2 efflux pump inhibitors, primary screen, multiplex with ABCB1, IgMXP3 cells, flow cytometry; Broad substrate specificity ATP-binding cassette transporter ABCG2 (Homo sapiens), Q9UNQ0; AID 1325, 2008; JC-1 efflux; hit rate 0.1% among 190,000; inhibition, % at 6.6 µM;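 active = inhibition above 80%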;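 note: 0% = DMSO and 100% = nicardipine control wells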
#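 Test system: IgMXP3 (ABCG2) plus far-red-tagged CCRF-Adr (ABCB1) cells. Reagent: JC-1 dye as substrate. Timing: 10 min exposure at 25 °C with rotation, no wash. Measured by: flow cytometric JC-1 green MFI at 530 nm. Read-out: percent efflux inhibition, scaled nicardipine 100% to DMSO 0%. Control set: nicardipine and DMSO wells.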
# p47phox inh: p47phox/p22phox peptide binding inhibitors, primary screen, biochemical, uHTS, NADPH oxidase regulatory subunit; inhibition, % at 24.7 µM; Neutrophil cytosol factor 1 (Homo sapiens), P14598; hit rate 0.53% among 220,000; fluorescence polarization, 2 h; AID 1274, 2008;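 active = inhibition above about 30%, limit read from the data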;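 note: 0% = p47phox with labelled peptide and 100% = labelled peptide alone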
# PKD1 inh: inhibitors of human PKD1 kinase, biochemical, fluorescence polarization. Serine/threonine-protein kinase D1 (Homo sapiens), Q15139. PKD1 kinase fluorescence polarization assay. inhibition, % (test concentration not listed). hit rate 0.056% among 200,000; in the data active = inhibition above about 50%
# Target sequence (Q15139 whole entry, looked up): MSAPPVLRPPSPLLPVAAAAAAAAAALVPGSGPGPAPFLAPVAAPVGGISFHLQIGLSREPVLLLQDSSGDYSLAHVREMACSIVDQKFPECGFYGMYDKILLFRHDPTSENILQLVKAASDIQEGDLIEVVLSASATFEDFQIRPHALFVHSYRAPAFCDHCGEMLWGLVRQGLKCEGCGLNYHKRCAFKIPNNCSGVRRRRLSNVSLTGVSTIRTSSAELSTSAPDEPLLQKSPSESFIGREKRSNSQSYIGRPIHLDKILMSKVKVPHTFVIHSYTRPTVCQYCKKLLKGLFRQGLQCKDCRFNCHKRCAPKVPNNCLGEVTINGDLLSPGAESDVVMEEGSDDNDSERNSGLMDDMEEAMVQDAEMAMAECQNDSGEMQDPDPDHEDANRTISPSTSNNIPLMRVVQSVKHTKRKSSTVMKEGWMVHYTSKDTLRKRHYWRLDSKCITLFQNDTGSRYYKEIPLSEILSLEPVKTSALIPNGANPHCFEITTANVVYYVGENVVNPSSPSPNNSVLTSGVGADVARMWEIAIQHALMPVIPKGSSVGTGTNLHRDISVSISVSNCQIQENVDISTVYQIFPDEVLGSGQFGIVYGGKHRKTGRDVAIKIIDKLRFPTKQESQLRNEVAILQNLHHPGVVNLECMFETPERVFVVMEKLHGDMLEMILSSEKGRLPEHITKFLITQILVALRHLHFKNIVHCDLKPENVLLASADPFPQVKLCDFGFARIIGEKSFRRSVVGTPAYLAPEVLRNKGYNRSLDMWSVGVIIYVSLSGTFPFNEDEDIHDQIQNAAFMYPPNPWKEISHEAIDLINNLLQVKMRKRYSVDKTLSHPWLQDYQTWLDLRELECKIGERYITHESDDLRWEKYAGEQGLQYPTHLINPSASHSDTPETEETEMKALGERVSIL
# An asterisk follows results filed as active; i = inactive; . = no result given.
SMILES,ABCB1 block,HSV replic up,PHOSPHO1 block,ABCG2 block,p47phox inh,PKD1 inh
COCCn1c(C)cc(C(=O)CSc2nc3ccccc3c(=O)[nH]2)c1C,1,i,-7,3,-13,-3
CCOc1ccc(NC(=O)CSc2nnc(C34CC5CC(CC(C5)C3)C4)n2C)cc1,2,i,20,3,-7,4
CCCCCn1c(N)c(-c2nc3ccccc3o2)c2c([N+](=O)[O-])nn(C)c(=O)c21,1,i,-36,27,38*,-7
FC(F)(F)c1ccc(-c2n[nH]c(=S)o2)nc1,.,i,-10,.,-13,.
CCCCN1CC[C@H]2C=CC[C@@H](C(=O)NCCc3ccccc3)[C@H]2C1=O,.,i,.,.,.,.
COc1ccc2cc3cc(C(=O)N4CCN(c5ccccn5)CC4)oc3nc2c1,.,.,60,.,.,.
O=C(CNC1CCCCCC1)Nc1ccccc1N1CCOCC1,0,i,12,0,0,-6
OC(c1ccccn1)c1c[nH]c2ccccc12 (stereo not drawn),0,i,30,2,35*,9
Cn1c(=O)c2ncn(CC(=O)NC3CCCCCC3)c2n(C)c1=O,1,i,84*,6,0,0
CCN(C(=O)c1c(C)cc(=O)oc1C)c1ccc2c(c1)OCO2,-1,i,18,-5,-3,-9
CCOc1ccc(OCC)c2sc(C)nc12,0,i,17,0,59*,-11
COc1cccc(C(=O)NCc2n[nH]c(=S)n2-c2cccc(C)c2)c1,1,i,87*,5,7,15
N#Cc1c(SCc2nc3ccccc3[nH]2)nc2c(c1C(F)(F)F)CCC2,.,.,.,.,.,5
CSCC[C@H](NS(=O)(=O)c1ccc(C)cc1)C(=O)N1CCC(C(=O)N[C@@H](Cc2ccc(O)cc2)C(=O)O)CC1,.,.,29,.,.,.
C/C(=N/NC(=O)CSc1nc2ccccc2s1)c1ccncc1,.,i,45,.,3,.
Cc1ccccc1OCC(=O)NNC(=S)NC(=O)c1ccco1,0,i,99*,4,-5,4
CC(C)CCNC(=O)NC(=O)COC(=O)/C=C/c1cnc2ccccc2n1,1,.,5,3,-9,-1
S=c1[nH]nc(-c2cc(-c3ccccc3)n[nH]2)n1/N=C/C=C/c1ccco1,.,i,23,.,-37,.
CCCCNC(=O)Cn1c2c(c(-c3ccccc3Cl)cc1=O)CCC2,0,i,-3,1,81*,-16
CNCc1nc2ccccc2[nH]1,0,i,28,0,-3,-3
Nc1nc(CCOc2ccc(F)cc2)cs1,0,i,-15,2,40*,12
Cc1ccc(-n2sc3ccccc3c2=O)cc1S(=O)(=O)N1CCCCC1,0,i,30,0,85*,-12
O=C(/C=C/c1ccc(F)cc1)Nc1ccc(S(=O)(=O)Nc2ncccn2)cc1,.,i,6,.,120*,.
CCCCN(Cc1ccccc1)S(=O)(=O)c1cc(Br)cc2c1N(C(C)=O)C(C)C2 (stereo not drawn),3,i,-1,5,-13,-14
Cc1cc(C(F)(F)F)nn1Cc1n[nH]c(=S)n1-c1ccc(F)cc1,1,i,-4,1,1,2
SMILES,ABCB1 block,HSV replic up,PHOSPHO1 block,ABCG2 block,p47phox inh,PKD1 inh
CCCCSc1nnc(-c2ccccc2N)c(=O)[nH]1,1,i,90*,22,-18,-4
CCn1c(=O)c2c(nc(SCC(=O)NC3CCCC3)n2C)n(C)c1=O,.,.,39,.,.,.
CCCCOC(=O)c1ccc(O)cc1,1,i,1,-1,-8,-12
Cc1ccc(C)c(OCc2n[nH]c(=S)o2)c1,.,i,-12,.,-23,.
Cc1ccc(-n2c(C)cc(C(=O)CSc3n[nH]c(N)n3)c2C)cc1,0,i,-27,0,-14,6
Cc1c(N=Cc2nc3ccccc3n2C)c(=O)n(-c2ccccc2)n1C,2,i,44,90*,-5,-5
O=C(CSc1nnc(-c2ccccc2)n1Cc1ccco1)NCc1ccc2c(c1)OCO2,2,i,60*,5,-7,-4
CC(=O)c1ccc(S(=O)(=O)N(C)C(C)CCc2ccco2)cc1 (stereo not drawn),.,.,22,.,.,.
Fc1ccc(-c2n[nH]c(=S)n2CC2CCCO2)cc1 (stereo not drawn),0,i,88*,1,-1,2
CCCC(C)NC(=O)CSc1nnc(-c2c[nH]c3ccccc23)o1 (stereo not drawn),-3,i,73*,3,-3,1
Cn1cccc1Cc1nnc(SCC(=O)N2CCOCC2)n1CCc1ccccc1,1,i,-9,7,-22,-14
Cc1ccc(C(=O)Nc2ccc(C(=O)O)cc2)cc1S(=O)(=O)Nc1cccc([N+](=O)[O-])c1,0,i,9,-3,-4,-8
CCN(Cc1ccncc1)C(=O)c1cc(Br)cc(Br)c1O,0,i,6,0,-5,-1
COCCNC(=O)c1cnn2c(C(F)(F)F)cc(-c3ccc(C)cc3)nc12,3,i,37,7,-7,-4
Fc1ccc(-c2nn3c(C4COc5ccccc5O4)nnc3s2)cc1 (stereo not drawn),0,.,79*,0,-8,-12
Cc1cccc(-n2[nH]c3c4c(ccc3c2=O)C(=O)c2ccccc2C4=O)c1,0,i,8,14,50*,-11
COc1ccc(CC(=O)Nc2cccc(-c3ccc4nncn4n3)c2)cc1OC,0,i,-16,7,-2,-3
C=CCNC(=S)NNC(=O)c1ccc(OCC)cc1,0,.,50,2,-5,-6
COc1ccc(C(=O)/C=C/C(=O)N(Cc2ccccc2OC)C(C(=O)NC2CCCCC2)c2ccncc2)c(O)c1 (stereo not drawn),0,i,-36,-2,-8,-14
CCOc1ccccc1NC(=O)c1cccc(NC(=O)C(C)C)c1,1,i,61*,7,-8,-14
COc1ccccc1N1CCN(S(=O)(=O)c2cc(Br)cnc2N)CC1,.,.,64*,.,.,.
CCOC(=O)N1CCC(N2CCN(S(=O)(=O)c3ccc(C)cc3)CC2)CC1,0,i,32,2,8,4
O=C(Nc1ccc(OC(F)F)c(Cl)c1)Nc1ccc2c(c1)OCO2,0,i,-1,1,7,1
NNC(=O)c1sccc1OCc1ccc(Cl)cc1,2,i,-4,16,0,2
Cc1ccc(C(=O)OCC(=O)c2cc(C)n(CC3CCCO3)c2C)cc1 (stereo not drawn),0,i,24,1,59*,-6
COc1ccc(N2C(=O)C3CCCN3C2c2cc(OC)c(OC)c(OC)c2)cc1 (stereo not drawn),-1,i,-15,-3,35*,-10
CN(Cc1ccccc1)C(=O)CC(c1ccccc1)c1cc(Cl)ccc1O (stereo not drawn),0,.,-19,0,15,-4
